Screening results: PubChem BioAssay, several laboratories
Rows were chosen to be rich in hits. Some 1.9% of all compounds tested hit in one or more screens of this group.
HIF act: HIF pathway transcriptional activation; U2OS HRE-luciferase reporter, luminescence; normalized: DMSO 0%, desferrioxamine 100%; activation, % at 7.5 µM (by protocol); 300,000 compounds, 0.32% hits;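 active = mean activation of at least 10% of the iron chelator positive control signal, with at least half of replicates also reaching 10%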
GAA850 FXN act: increases GAA850 frataxin promoter reporter activity; HEK293 lucGAA850 FXN promoter luciferase reporter, 24 h; percent of 10 µM SAHA response; activation, % at 6 µM; 360,000 compounds, 0.56% hits; AID 540364;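 active = activation above the average of all compounds screened plus 3 SD, cutoff fixed separately per campaign, cut at about 7.5% in these data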;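 also: 0% = DMSO wells and 100% = 10 µM SAHA wells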
Neddyl block: cullin neddylation inhibition; AID 651699; inhibition, % at 25 µM; P61081+Q13564; 360,000 compounds, 0.58% hits; TR-FRET cullin neddylation, biochemical; in the data active = inhibition above about 36%
Calb FLC: C. albicans growth modulation with fluconazole; growth inhibition, % (test concentration not listed); 300,000 compounds, 0.57% hits; C. albicans CaCi-2 (fluconazole-resistant clinical isolate) + fluconazole, Alamar Blue growth, 48 h; AID 1979;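 active = growth inhibition above about 58% in most replicates, limit read from the data, passing the limit was not always enough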;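 also: all wells also contain fluconazole at 8 µg/ml as a sub-toxic cotreatment; 0% = median of DMSO wells and 100% = median of geldanamycin control wells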
proCasp7 act: counter-screen for procaspase-3 activators: activators of human procaspase-7. P55210. recombinant procaspase-7, Ac-DEVD-pNA absorbance 405 nm; D23A/D198A/D206A triple mutant, cannot self-cleave; scale: DMSO 0, 5 µM enzyme 100. activation, % at 8.5 µM. 330,000 compounds, 0.093% hits;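 active = percent activation above the screen-wide mean plus 3 SD, cut at about 25% in these data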
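System: Procaspase-7 triple mutant (PC-7 D3A); measure: % activation from two-timepoint absorbance difference, scaled to controls; times: 1 h compound preincubation, 2 h substrate cleavage, 25 °C; also added: Ac-DEVD-pNA substrate, 400 µM as added; measured by: Epi-absorbance of released pNA at 405 nm, two timepoints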
proCasp3 act: activates human procaspase-3. P42574. recombinant procaspase-3 D3A, Ac-DEVD-pNA absorbance 405 nm. activation, % at 8.5 µM. 330,000 compounds, 0.11% hits. AID 463141;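 active = activation above the mean of all tested compounds plus 3 SD, cut at about 21% in these data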;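 also: 0% = DMSO alone and 100% = DMSO wells spiked with extra 5 µM PC-3 D3A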
Target sequence (P42574 whole entry D9A/D28A/D175A): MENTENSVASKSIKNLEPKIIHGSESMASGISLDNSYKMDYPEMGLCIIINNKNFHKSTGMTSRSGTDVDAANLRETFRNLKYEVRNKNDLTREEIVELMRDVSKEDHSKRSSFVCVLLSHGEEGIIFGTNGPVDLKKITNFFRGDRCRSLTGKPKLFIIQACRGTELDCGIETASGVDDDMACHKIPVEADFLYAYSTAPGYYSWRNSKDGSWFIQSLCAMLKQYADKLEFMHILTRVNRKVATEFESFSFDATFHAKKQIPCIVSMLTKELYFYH
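Assay system: Autoprocessing-dead procaspase-3 D3A mutant enzyme; also added: Ac-DEVD-pNA; doses: one concentration, 8.5 µM nominal, 0.8% DMSO; times: 1 h compound preincubation, 2 h substrate hydrolysis at 25 °C; technique: 405 nm absorbance of p-nitroaniline, reads at 0 and 120 min; measure: % activation between DMSO and enzyme-spiked controls; repeats: single replicate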
Neddyl inh conf: confirmation of human cullin neddylation inhibitors. 1,800 compounds, 13% hits. AID 652217. calls only at 25 µM. shares compounds with Neddyl block. TR-FRET cullin neddylation biochemical assay; in the data active = inhibition above about 40%;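 also: neddylation substrate is the cullin 1 ring ligase complex with SKP2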
Numbers without * were called inactive; i = inactive; / = not tested or not shown; + = active, no number.

SMILES | HIF act | GAA850 FXN act | Neddyl block | Calb FLC | proCasp7 act | proCasp3 act | Neddyl inh conf
CCN(CC)c1ccc(/C=N/NC(=O)Cc2ccc(OC)c(OC)c2)cc1 | 0 | 2 | 49* | -8 | 8 | 3 | +
CCNC(=O)C1(C)CCCN(C(=O)c2cc(C)n(C(C)(C)C)n2)C1 (stereo not drawn) | / | 1 | -3 | / | / | / | /
Nc1cccc(-c2ccc(CO)o2)c1 | 1 | -2 | 42* | 15 | -1 | -4 | i
Cc1cc(N)n2nc(C)c(-c3ccc(Cl)cc3)c2n1 | -1 | 2 | / | 4 | 4 | -1 | /
CCN(CC)CCOC(=O)c1cccc2c1-c1ccccc1C2O (stereo not drawn) | 0 | 2 | 37* | -5 | 7 | -4 | i
CCN(CC)Cc1c(O)ccc2c(-c3ccccc3)cc(=O)oc12 | 1 | -2 | 42* | 4 | 5 | 0 | i
CCOC(=O)C1=C(C)NC(=O)NC1c1ccc(NC(C)=O)cc1 (stereo not drawn) | 0 | 1 | 6 | -2 | 8 | 1 | /
COc1ccc(-c2cc3ccc(OCC(N)=O)cc3oc2=O)cc1OC | 2 | 2 | 42* | 4 | 1 | -8 | i
CC(=O)Nc1ccc(NC(=O)CCN2C(=O)c3ccccc3C2=O)cc1 | -4 | 0 | 4 | 33 | 4 | -4 | /
CN(C)c1cccc(C(=O)NCc2ccc3c(c2)OCO3)c1 | 2 | 3 | 44* | -17 | 9 | 4 | +
Cc1cc(=O)oc2cc(OCC(=O)N3CCOCC3)ccc12 | -36 | -2 | 11 | 20 | / | / | /
Cc1c(C(=O)NCc2cccnc2)sc2nc(-c3ccccc3)cn12 | 2 | 5 | 11 | -6 | -10 | -10 | /
NC(=O)c1cnn2c(-c3cccc(C(F)(F)F)c3)ccnc12 | 0 | 0 | 48* | 2 | 0 | -16 | i
CC1(c2ccc(F)cc2)OC(=O)c2c1ccc1ccccc21 (stereo not drawn) | / | 1 | 9 | / | / | / | /
COc1ccc(/C=C/c2nc(S(=O)(=O)c3ccccc3)c(NCCCN(C)C)o2)cc1OC | 1 | 3 | 34 | -3 | -6 | 1 | /
CC(C)(C)c1csc(NC(=O)c2ccccc2O)n1 | -1 | 5 | / | 32 | -2 | -1 | /
O=C(c1ccccc1)N1CCN(C(=O)c2ccccc2)c2ccccc21 | / | 0 | 2 | / | / | / | /
Cc1nc2ccc(NC(=O)CSc3ccccc3)cc2s1 | / | 4 | 11 | / | 8 | 16 | /
O=Nc1c(O)n(Cc2ccc(Cl)c(Cl)c2)c2ccccc12 | -1 | -2 | -12 | 79* | -7 | -1 | /
Cc1cc(OCC(O)CN(C)C(=O)C(C)Oc2ccccc2)ccc1Cl (stereo not drawn) | -2 | 0 | 2 | 8 | 3 | -7 | /
CCc1nc2ccc(C(=O)Nc3cccc(OCC(=O)N(C)C)c3)cn2c1N(C)Cc1ccc(OC)cc1 | / | -2 | 13 | / | / | / | /
Cn1c(=O)n(C)c2cc(S(=O)(=O)Nc3ccccc3C(=O)O)ccc21 | -1 | 2 | 42* | 3 | 13 | -2 | i
NC(C(=O)O)C1ON=C(Cl)C1O (stereo not drawn) | / | -1 | 10 | / | / | / | /
COC(=O)c1ccc(/C=C2\CCn3c2nc2cc(C(=O)O)ccc2c3=O)cc1 | 0 | 1 | 55* | -1 | -2 | 3 | +
C#CCN(C[C@H]1[C@H](OC(=O)NCc2ccccc2F)[C@H](OC(=O)NCc2ccccc2F)C[C@@H](C(=O)OC)[C@H]1C(=O)OC)S(=O)(=O)c1ccc(C)cc1 | / | -4 | -2 | / | / | / | /
SMILES | HIF act | GAA850 FXN act | Neddyl block | Calb FLC | proCasp7 act | proCasp3 act | Neddyl inh conf
O=C(O)c1cscc1-c1cccc2ccccc12 | / | 1 | -32 | / | / | / | /
O=[N+]([O-])c1c(Nc2ccc(O)cc2)cc(Cl)c2nonc12 | -2 | -6 | -33 | 87* | -11 | -8 | /
CC(=O)c1cccc(NC(=O)C2(C)Cc3c(-c4ccccc4)ccnc3O2)c1 (stereo not drawn) | / | 1 | 2 | / | / | / | /
CCn1cc(CN2CCC(C(=O)Nc3ccc(Oc4ccccc4F)cc3)CC2)cn1 | / | -4 | 2 | / | / | / | /
COC(=O)c1c[nH]n2c(=O)c(Cc3ccc(F)cc3Cl)c(C)nc12 | 0 | -3 | 16 | 97* | -1 | 3 | /
O=C(CN1CCN(c2ccc(O)cc2)CC1)NC(c1ccccc1)c1ccccc1 | 1 | -1 | 0 | 114* | -17 | -8 | /
